Tb MetRS inh: Trypanosoma brucei MetRS inhibition; inhibition, % at 11.9 µM; purified T. brucei MetRS, ATP depletion, Kinase-Glo luminescence; actives 0.4% (n = 360,000);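 active means inhibition above a per-plate cutoff of the control wells' mean inhibition plus 3 SD, cut at about 5.5% in these data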
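technique = Kinase-Glo luminescence, ATP depletion format | system = purified MetRS (methionyl-tRNA synthetase) enzyme from Trypanosoma brucei | timing = 15 min preincubation, 2 h reaction, all 25 °C | evaluation = percent inhibition versus plate control medians | dosing = single dose, 11.9 µM final nominal, 0.9% final DMSO | also added = substrates ATP, L-methionine and bulk Escherichia coli tRNA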
HCV core dimer: blocks dimerization of HCV core protein; TR-FRET GST/Flag-core106 dimerization, 1536-well; actives 0.33% (n = 300,000); inhibition, % at 5 µM; AID 1899;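 active means inhibition above the mean of all tested compounds plus 3 SD, set per screening campaign, cut at about 45% in these data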
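Material: GST/Flag-tagged HCV core106 proteins. Incubation: 4 h, 22.5 °C incubation. Read-out basis: inhibition (%) from 671 over 617 nm ratio. Measured by: TR-FRET, excitation 340 nm, emission 617 and 671 nm.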
NS3 helicase inh: HCV NS3 helicase inhibition | NS3 helicase DNA unwinding, Cy5 molecular beacon fluorescence | inhibition, % at 10.9 µM | actives 0.56% (n = 290,000);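 active means inhibition above the mean of all tested compounds plus 3 SD, set per campaign, cut at about 35% in these data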
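System: Hepatitis C virus NS3 helicase domain fragment enzyme | Reagent: Annealed dual-labelled DNA beacon duplex, ATP-started | Compound dosing: 10.9 µM single point, 0.8% DMSO | Incubation: 1 h reaction at 25 °C, ATP-initiated | Technique: Cy5 fluorescence | Evaluation: Percent inhibition from t60/t0 fluorescence ratio | Benchmarks: Low DMSO, high thioflavine S at 110 µM | Replication: Singlicate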
Lipid droplet: hepatic lipid droplet formation modulation | AML12 mouse hepatocytes, oleate lipid droplets, BODIPY imaging | inhibition, % at 6.5 µM | actives 0.4% (n = 240,000) | AID 1656;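 active means lipid droplet intensity inhibited by at least 50%, with more than 500 cells counted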
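Assay system: AML12 mouse liver cells | Compound: 6.5 µM single-point dosing | Schedule: Overnight exposure | Technique: Fluorescence imaging, 20x objective, two fields per well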
Lipid drop inh: hepatic lipid droplet formation inhibition, confirmed; inhibition, % at 5.2 µM; AID 463183; AML12 mouse hepatocytes, BODIPY lipid droplet imaging; droplets induced with 100 µM oleic acid; actives 65% (n = 870); shares compounds with Lipid droplet;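 active means inhibition of lipid droplet metric at least 50%, with more than 300 cells in each of four replicates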
AML12 cytotox: toxic to AML12 mouse hepatocytes in counter-screen | shares compounds with Lipid droplet | DAPI nuclear morphology cytotoxicity imaging; hits give high values; cells fed 100 µM oleate overnight | z-score at 5 µM | actives 3% (n = 870) | AID 463200; in the data active means z-score above about 6.3;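 further: compound exposure lasted overnight at 37 °C before fixation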
AML12 tox conf: confirmation of cytotoxicity in AML12 mouse hepatocytes | 530 tested, under 10 active | shares compounds with Lipid droplet | cytotoxicity, % at 50 µM | AML12 mouse hepatocyte viability, ATP luminescence; cells loaded with 100 µM oleic acid;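 active means cytotoxicity above 50% in each of four replicates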;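 further: compound exposure lasted overnight at 37 °C before the ATP read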
A number is an active result; 0 = inactive; - = not tested or not shown. Only some compounds are listed: those with a hit (about 1.3% of all), similar ones and a draw of the others.

SMILES	Tb MetRS inh	HCV core dimer	NS3 helicase inh	Lipid droplet	Lipid drop inh	AML12 cytotox	others
O=CNc1ccc2c3c(cccc13)-c1ccccc1-2	0	-	-	-	-	-
C/C=C(\C)C(=O)OC1[C@H](OC(C)=O)C2(CO)C(CC1(C)C)C1=CCC3C4(C)CCC(O[C@@H]5O[C@H](C(=O)O)[C@@H](O[C@@H]6O[C@H](CO)[C@@H](O)[C@H](O)[C@H]6O)[C@H](O)[C@H]5O[C@H]5O[C@H](CO)[C@@H](O)[C@H](O)[C@H]5O)[C@](C)(CO)C4CCC3(C)[C@]1(C)C[C@H]2O (stereo partly drawn)	0	-	-	-	-	-
Cc1ccc(N(CC(=O)NCc2ccccc2Cl)S(=O)(=O)c2c(C)noc2C)cc1	0	0	0	0	-	-
CCOc1ccccc1NC(=O)N1CCCC1C(=O)NCc1cccs1 (stereo not drawn)	0	0	0	73.9	94.1	0	AML12 tox conf=0
CCCCc1ccc(NC(=O)CSc2nc3ncccc3[nH]2)cc1	0	0	0	51.9	91.5	0	AML12 tox conf=0
CCn1cc(CCCC(=O)NCc2cccc(OC)c2)c2ccccc21	0	-	0	79.9	87.5	0	AML12 tox conf=0
COc1cc2c(cc1NC(=S)NC(=O)c1c(OC)cccc1OC)oc1ccccc12	0	0	0	105	106	0	AML12 tox conf=0
COc1ccc2oc(C(=O)Nc3ccccc3N3CCOCC3)c(C)c2c1	0	0	-	-	-	-
O=C(N/N=C/c1cn(-c2ccccc2)nc1-c1cc2ccccc2o1)c1ccccc1Br	0	0	0	102.4	105.3	0	AML12 tox conf=0
CC(C)C[C@@H]1COc2cccc(N3CCSCC3)c2S(=O)(=O)N1	0	-	-	-	-	-
CCN1C(=O)/C(=C2\C=Cc3cc(C)ccc3N2CC)OC1=S	0	0	0	67.7	73.5	0	AML12 tox conf=0
COc1ccc(C(C(=O)NC(C)(C)C)N(Cc2ccc(C)cc2)C(=O)CCC(=O)Nc2cc(C)on2)cc1 (stereo not drawn)	0	0	0	70.4	106.4	0	AML12 tox conf=0
COc1ccc2c(c1)c(CC(=O)Nc1ccccc1OC)c(C)n2C(=O)c1ccc(Cl)cc1	0	0	0	67.2	0	0
CCc1nc2ccc(C(=O)N3CCN(c4ccccc4)CC3)cn2c1N(C)CCC(C)C	0	-	-	-	-	-
O=C(c1nn2c(C(F)(F)F)cc(-c3cccs3)nc2c1Br)N1CCCc2ccccc21	0	0	0	60.1	101.3	0	AML12 tox conf=0
COc1ccc(-n2c(=O)c3c4c(sc3n(CC(=O)Nc3cc(C)[nH]n3)c2=O)CCC4)c(OC)c1	0	0	0	51	0	0
CN1CCN(c2ccc(-c3cccc4nccn34)cn2)CC1	0	-	-	-	-	-
CCOC(=O)C1(C)CCCN1C(=O)c1ccc(OC)c(OC)c1 (stereo not drawn)	0	-	-	-	-	-
COc1cccc(CNC(=O)[C@H](C)NC(=O)N2CC(=O)Nc3ccccc32)c1	0	-	-	-	-	-
Cc1cccc(C(=O)n2c(=S)nc3ccccn32)c1	0	0	0	0	-	-
C[C@@H]1CN([C@H](C)CO)C(=O)CCCn2nncc2CO[C@H]1CN(C)Cc1ccc(Oc2ccccc2)cc1	0	-	-	-	-	-
CC1CCCN(S(=O)(=O)c2ccc(C(=O)Nc3nnc(-c4ccccc4Cl)o3)cc2)C1 (stereo not drawn)	0	0	0	0	-	-
CCCCCCCNC(=O)C1(CC2CC(c3ccc(Cl)cc3)=NO2)CCN(C(=O)c2cc(OCC)c(OCC)c(OCC)c2)CC1 (stereo not drawn)	0	0	0	50	90	0	AML12 tox conf=0
C/C(=N\Nc1ccc(F)cc1F)c1ccc(N2CCOCC2)cc1	0	0	0	0	-	-
CCCCCC(/C=N/Nc1ccc(S(=O)(=O)N2CCOCC2)cc1[N+](=O)[O-])=C\c1ccccc1	0	0	0	61.3	0	0
CC(C)OC1=CC(=O)OC(c2cccc(Cl)c2)C1 (stereo not drawn)	0	-	-	-	-	-
Cc1ccc(CNC(=O)CCCc2c[nH]c3ccccc23)cc1	0	0	0	71.2	74.2	0	AML12 tox conf=0
CC(=O)c1cccc(N(CC(=O)NC2CCCC2)C(=O)CNC(=O)c2cccs2)c1	0	0	0	0	-	-
N=c1c(C(=O)NCCN2CCOCC2)cc2c(=O)n3ccccc3nc2n1CCCN1CCOCC1	0	0	0	51.7	0	0

Screening results from PubChem BioAssay.
